Screens (PubChem BioAssay)
In the library only some 6.8% were active in any assay of this set; here they are far more common.
HSF1 inh: HSF1 inhibition | hit rate 0.77% among 300,000 | activity change, negative = inhibition, % at 7.5 µM (by protocol) | NIH3T3-HGL HSE-luciferase, MG132-induced, luminescence 8 h; stronger effect = lower value;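 active = more than half of replicate wells show activity change below -50%, luminescence cut by over half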;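 also: luciferase reports HSF-1 transcriptional activity via heat shock element; 0% = median of DMSO wells and -100% = zero luminescence signal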
ALR inh: human ALR oxidase inhibition via reduced H2O2; hit rate 3.8% among 290,000; purified ALR, DTT oxidation, H2O2 HRP-luminol luminescence; inhibition, % (concentration not given with the values); P55789;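 active = mean replicate inhibition above about 79%, with every replicate also reaching it, limit read from the data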
Target sequence (P55789 whole entry, looked up): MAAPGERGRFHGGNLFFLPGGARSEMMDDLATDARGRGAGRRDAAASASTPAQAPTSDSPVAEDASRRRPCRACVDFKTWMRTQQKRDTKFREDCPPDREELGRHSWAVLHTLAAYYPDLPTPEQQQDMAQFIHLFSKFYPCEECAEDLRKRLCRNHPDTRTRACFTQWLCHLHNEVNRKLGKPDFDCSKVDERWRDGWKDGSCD
AI-2 QS mod: modulators of Vibrio harveyi AI-2 quorum sensing system. activity change, % at 7.5 µM. hit rate 0.4% among 300,000. AID 2094. Vibrio harveyi JMH597 AI-2 luminescence/OD600 ratio, 9 h; stronger effect = lower value; strain lacks LuxN and CqsS sensors; 0 = neutral-control median; in the data active = activity change below about -75%, passing the limit was not always enough;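 also: luminescence divided by OD600 gain over 9 h not by final OD600 alone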
PHOSPHO1 inh: PHOSPHO1 (human) inhibition; Q8TCT1; recombinant PHOSPHO1, absorbance phosphatase assay; inhibition, % at 13.3 µM; hit rate 1.1% among 290,000; AID 1565; in the data active = inhibition above about 60%
Target sequence (Q8TCT1 whole entry, looked up): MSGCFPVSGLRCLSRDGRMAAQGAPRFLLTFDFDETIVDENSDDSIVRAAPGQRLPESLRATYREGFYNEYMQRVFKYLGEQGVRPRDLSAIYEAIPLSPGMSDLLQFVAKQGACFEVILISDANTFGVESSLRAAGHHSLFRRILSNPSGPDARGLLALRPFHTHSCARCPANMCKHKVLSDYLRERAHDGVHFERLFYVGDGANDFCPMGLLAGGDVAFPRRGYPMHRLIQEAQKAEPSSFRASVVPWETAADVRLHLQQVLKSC
HCV core dimer: blocks dimerization of HCV core protein; TR-FRET GST/Flag-core106 dimerization, 1536-well; inhibition, % at 5 µM; hit rate 0.33% among 300,000; AID 1899;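 active = inhibition above the mean of all tested compounds plus 3 SD, set per screening campaign, cut at about 45% in these data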
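Test system: GST/Flag-tagged HCV core106 proteins; Medium: KF-containing HEPES buffer, pH 7.45, DTT, CHAPS, BSA; Times: compound-protein-antibody incubation 4 h at 22.5 °C; Detection: TR-FRET 671 and 617 nm emission; Benchmarks: wells lacking GST-core106 and wells with excess unlabelled core106.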
HSF-1 act: increases HSF-1 driven luciferase reporter signal | NIH3T3-HGL HSF-1 luciferase reporter, MG132, 8 h; 100% = twice DMSO control signal | activation, % at 9 µM | hit rate 1.7% among 300,000;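 active = mean replicate activation of at least 50% with a set share of replicates each reaching 50%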;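 also: 0% = median of the neutral control wells and 100% = twice that signal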
Active calls of the source: *.

C#CCSc1nnc(-c2cccc3ccccc23)o1 was read as HSF1 inh 41, ALR inh 97*, AI-2 QS mod 5, HCV core dimer -1 and HSF-1 act 69*.
Cc1ccc(-c2cn3cccnc3n2)cc1 was read as HSF1 inh 9, ALR inh -10, AI-2 QS mod 17, PHOSPHO1 inh -8, HCV core dimer 0 and HSF-1 act 19.
Screening COc1ccc(C(=O)c2ccc3oc(-c4ccc(OC)cc4)c(-c4ccc(O)cc4)c3c2)cc1 returned ALR inh -4.
For CCc1cc(CNC(=O)c2ccc(OC3CCN(CCc4ccccc4)CC3)cc2)on1 the results were HSF1 inh -10, ALR inh -19, AI-2 QS mod 14, PHOSPHO1 inh 28, HCV core dimer -62 and HSF-1 act -6.
`Cc1noc(NS(=O)(=O)c2ccc(NC(=O)CS(=O)(=O)c3ccccc3)cc2)c1C` gave HSF1 inh -5, ALR inh 70, AI-2 QS mod 18, PHOSPHO1 inh -28, HCV core dimer 2 and HSF-1 act 1.
Screening O=C(N/N=C/c1cccnc1)c1cc(O)c(O)c(O)c1 returned HSF1 inh 0, ALR inh 97*, AI-2 QS mod 6, PHOSPHO1 inh -3, HCV core dimer -6 and HSF-1 act 2.
For CC(C)c1ccc(NC2CCCN(C(=O)CC3CCCC3)C2)cc1 (configuration not stated) the results were HSF1 inh 5, ALR inh 79*, AI-2 QS mod 18, PHOSPHO1 inh 17, HCV core dimer -5 and HSF-1 act 8.
For O=C1N/C(=C/c2ccc(N3CCOCC3)o2)C(=O)N1c1cccc(Cl)c1 the results were HSF1 inh 95, ALR inh 13, AI-2 QS mod 17, PHOSPHO1 inh 51, HCV core dimer -19 and HSF-1 act 125*.
Screening Cn1c(=O)n(C)c2cc(S(=O)(=O)Nc3ccccc3O)ccc21 returned HSF1 inh -1, ALR inh 51, AI-2 QS mod 15, PHOSPHO1 inh -6, HCV core dimer 1 and HSF-1 act -9.
Screening COCCNc1nc2nonc2nc1N1CCC(N(C)C)C1 (configuration not stated) returned HSF1 inh -7, ALR inh -8, AI-2 QS mod -1, PHOSPHO1 inh 56, HCV core dimer 5 and HSF-1 act 9.
Screening CCOC(=O)N1CCN(C(=O)c2ccc3c(c2)NC(=O)/C(=C\c2cccc(C)c2)S3)CC1 returned HSF1 inh 6, ALR inh -19, AI-2 QS mod 3, PHOSPHO1 inh 0, HCV core dimer 3 and HSF-1 act 30.
CCc1ccccc1Nc1nc2ccccc2n1C was read as HSF1 inh 4, ALR inh 98*, AI-2 QS mod 22, PHOSPHO1 inh 25, HCV core dimer -1 and HSF-1 act 26.
Screening Cc1ccccc1NC(=O)N1CCNC(=O)C1CC(=O)Nc1cc(Cl)ccc1Cl (configuration not stated) returned HSF1 inh 6, ALR inh -2, AI-2 QS mod 19, PHOSPHO1 inh 38, HCV core dimer 0 and HSF-1 act -3.
Screening O=C1Nc2ccccc2/C1=N\N=C\c1ccc(O)c(O)c1 returned HSF1 inh -1, ALR inh 99*, AI-2 QS mod 33, PHOSPHO1 inh 24, HCV core dimer -18 and HSF-1 act -10.
CCc1nc(SCC(=O)c2cccc([N+](=O)[O-])c2)n[nH]1 was read as HSF1 inh 15, ALR inh 28, AI-2 QS mod 58, PHOSPHO1 inh 3, HCV core dimer -8 and HSF-1 act inconclusive.
Screening O=C(O/N=C1/CCCc2occc21)c1ccc(Cl)cc1Cl returned HSF1 inh 4, ALR inh -16, PHOSPHO1 inh 28, HCV core dimer 5 and HSF-1 act 13.
For COc1cc(OC)cc(C(=O)N[C@H](C(=O)Nc2nc(-c3ccc(F)c(F)c3)cs2)C(C)C)c1 the results were HSF1 inh -5, ALR inh -6, AI-2 QS mod 21, PHOSPHO1 inh 21, HCV core dimer 10 and HSF-1 act 19.
Screening Cc1cccc(NC(=S)NNC(=O)c2ccc(O)cc2O)c1C returned HSF1 inh 1, ALR inh 99*, AI-2 QS mod 5, PHOSPHO1 inh -1, HCV core dimer -3 and HSF-1 act -11.
`COc1ccc(-n2cc([N+](=O)[O-])c(=O)c3ccc(Cl)cc32)cc1` gave HSF1 inh -66*, ALR inh 4, AI-2 QS mod 5, HCV core dimer -2 and HSF-1 act -75.
`COc1ccc(C(=O)Nc2ccccc2C(=O)N/N=C/c2cccc3ccccc23)cc1` gave HSF1 inh -72*, ALR inh -9, AI-2 QS mod 24, PHOSPHO1 inh 24, HCV core dimer 25 and HSF-1 act -76.
For Cc1ccc(C(=O)O/N=C(\N)c2ccccn2)c(C)c1 the results were HSF1 inh -89*, ALR inh 1, AI-2 QS mod 4, PHOSPHO1 inh 53, HCV core dimer -3 and HSF-1 act -90.
Screening CC1(C)OC(=O)C2(Cc3ccccc3N3CCCCC32)C(=O)O1 (configuration not stated) returned HSF1 inh -6, ALR inh 99*, AI-2 QS mod 20, PHOSPHO1 inh -2, HCV core dimer -7 and HSF-1 act 19.
COc1cc(NC(=O)Cc2cccs2)c(C(=O)O)cc1OC was read as HSF1 inh -8, ALR inh -4, AI-2 QS mod 44, PHOSPHO1 inh 46, HCV core dimer 1 and HSF-1 act -6.
`O=C(NCC1CCCCC1)c1cccc(-c2ccc(O)cc2)c1` gave HSF1 inh -8, ALR inh 82*, AI-2 QS mod 14, PHOSPHO1 inh -10, HCV core dimer -4 and HSF-1 act -27.
`COc1ccc(-n2c(SCc3ccc([N+](=O)[O-])cc3)nnc2-c2ccc(C)cc2)cc1` gave HSF1 inh 26, ALR inh -6, AI-2 QS mod 28, PHOSPHO1 inh -10, HCV core dimer 17 and HSF-1 act 57*.
For COc1ccc(NC2CCCN(C(=O)c3ccc(C)c(N4CCNC4=O)c3)C2)cc1 (configuration not stated) the results were HSF1 inh -5, ALR inh 98*, AI-2 QS mod 20, PHOSPHO1 inh -39, HCV core dimer 11 and HSF-1 act -14.
CC1=[N+]([O-])C(C)(C)C(c2ccc(Br)cc2)=[N+]1[O-] was read as HSF1 inh 1, ALR inh 14, AI-2 QS mod 4, PHOSPHO1 inh 29, HCV core dimer 2 and HSF-1 act 3.
For O=C(CSc1c2c(nc3ccccc13)CCCC2)NCc1ccco1 the results were HSF1 inh 40, ALR inh 98*, AI-2 QS mod 15, PHOSPHO1 inh -1, HCV core dimer 15 and HSF-1 act 86*.
For COC(=O)c1cc(S(=O)(=O)N2CCN(Cc3ccccc3)CC2)c[nH]1 the results were HSF1 inh -1, ALR inh -2, AI-2 QS mod 14, PHOSPHO1 inh 38, HCV core dimer -12 and HSF-1 act 3.
